The test system of one test is FLCN–LDHA complex. Put plainly: FLCN-LDHA complex disruption in HEK293. It counts as cell-based, human. To be noted: HEK293, exogenous addition, 6 h; n=3. The procedure, abridged: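 HEK293 cells were given exogenous lactate or pyruvate for 6 h. Lysates underwent anti-FLCN IP (antibody 1 h, then protein G agarose 2 h, 4 °C), four washes in lysis buffer, Laemmli elution and immunoblotting alongside whole-cell extracts. Three independent experiments.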

In test [1] the test system is LDHA. Description: Fluorescence polarization anisotropy binding to LDHA. Further details: species or system human. To be noted: rhodamine B-labeled peptide, pH 7.2, 30 min on ice, n = 3.
The test system of test [2] is LDHA. Description: LDHA kinetics and inhibition assay. The format is biochemical, human. Particulars: n = 3; for potency as compared to LDHA inhibitor FX11: 2 nM FLCN or 100 nM FLCN-10 versus 60 μM FX11, pH 7.0, 2 mM pyruvate; for mode of LDHA inhibition: 50 mM Tris-HCl pH 7.0, 2 mM pyruvate, varied NADH, 2 nM FLCN or 100 nM FLCN-10. The procedure, abridged:
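Reactions contained 50 mM Tris-HCl pH 7.0, 2 mM pyruvate and varied NADH, with test protein (2 nM), test peptide (100 nM) or reference inhibitor FX11 (60 μM). Triplicates, ≥2 independent assays. IC50 came from curve fitting; Ki came from Lineweaver–Burk analysis and IC50-to-Ki conversion.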

For another test, the system named is dimeric LDHA. Description: LDHA activity, predominantly dimeric LDHA. It counts as biochemical, human. To be noted: LDHA 10 ng/μl (predominantly dimeric), increasing amounts of FLCN protein or FLCN-10; n=3.
A further test concerns pTyr10-LDHA. Put plainly: LDHA activity. It counts as cell-based, human. Particulars: rhodamine B-labeled peptides, pTyr10-LDHA normalized to NT; n=3. The method in brief:
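HEK293 cells were treated with 1 μM rhodamine B-labeled peptides for 2 h. Whole-cell lysates were immunoblotted for pTyr10-LDHA, and band density was expressed as fold change versus untreated cells. n = 3.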

The next test has as its system ccRCC cells. Put plainly: Apoptosis in ccRCC cells on FLCN overexpression. The format is cell-based, human. To be noted: 786-O, Caki-1 and Caki-2, FLAG-tagged FLCN, immunoblot. (In general: Immunoblotting shows a protein as a band on a membrane.)
A further test relates to LDHB. Description: Co-immunoprecipitation of FLCN with LDHB. The format is binding, human. To be noted: HEK293 cells, LDHB-FLAG IP; HAP1 cells. The method in brief: (§1)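 Lysates came from transfected HEK293 cells (24 h post-transfection) or, for endogenous FLCN IP, from LDHA or LDHB knockout HAP1 cells. Capture used anti-FLAG or anti-HA agarose (2 h, 4 °C) or anti-LDHA/anti-FLCN antibody (1 h) followed by protein G agarose (2 h, 4 °C). Beads were washed four times in NP40 lysis buffer, eluted in Laemmli buffer and immunoblotted.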

The subject of another test is LDH. To be noted: UOK257 lysates, 2 μg plasmid; n = 3.
In test [3] the test system is LDHA/LDHB chimeric constructs. Description: Co-IP of FLCN with LDHA/LDHB chimeric constructs. The format is binding, human. Particulars: HEK293, co-IP.
In the next test the test system is UOK257 cells. Description: Extracellular acidification rate. Particulars: n = 8. It counts as cell-based, human. The procedure, abridged:
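UOK257 cells were transfected at 50% confluency in 100-mm dishes (24 h), or left untransfected for peptide treatment. Cells were seeded at 1 × 10^5 per well 24 h before assay and treated immediately before measurement (peptide, 2 h). ECAR was read by Seahorse XF glycolytic stress test. Transfection n = 8, peptide n = 4 independent samples.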

Test [4] relates to LDHA. Put plainly: Co-immunoprecipitation of FLCN with LDHA. It counts as binding, human. To be noted: expressed in HEK293 cells, FLAG IP, immunoblot. The procedure, abridged: as §1
Test [5] concerns LDHA. Put plainly: Cibacron Blue-agarose pulldown of LDHA. It counts as binding, human. To be noted: HEK293 cells overexpressing FLCN; Cibacron blue agarose 1 h at 4 °C; n=3. The procedure, abridged:
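Lysates of HEK293 cells expressing empty vector or FLCN-FLAG were incubated with Cibacron Blue agarose for 1 h at 4 °C. LDHA was immunoblotted and the pulldown:input ratio was normalized to vector.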

For test [6], the system named is LDHA. Description: Native PAGE of LDHA oligomers. Further details: species or system human. The method in brief: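 HEK293 cells were transiently transfected with pcDNA3 constructs (TransIT-2020) for 24 h and lysed. Lysates were mixed with non-denaturing loading buffer (250 mM Tris-HCl pH 6.8, 30% glycerol, 0.05% bromophenol blue; 5× stock) for 5 min at room temperature. Samples were resolved on Tris-HCl gels in native running buffer (25 mM Tris, 192 mM glycine).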

Setting [7] is: overexpression of FLCN in HEK293, native PAGE.

“Also recorded” adds a separate entry of the source. No end group written: not given here.

On to `CC(=O)C(=O)O` [pyruvate], for which the “effect on FLCN–LDHA complex” value with FLCN–LDHA complex is “disruption of the FLCN–LDHA complex”.
Consider `CC(O)C(=O)O` (centres unmarked) [lactate], for which, in the test with FLCN–LDHA complex, the “effect on FLCN–LDHA complex” value is recorded as “much milder effect on dissociation of LDHA from FLCN”.
Regarding “FLCN-10: decapeptide derived from the FLCN loop region; aa 219–228 (AQRMNTAFTP; also: rhodamine B label (position not given here))”, the “binding to LDHA (in words)” value in the test with LDHA [1] was “greatly enhanced binding”. Moreover, in the test with LDHA [2], the “potency as compared to LDHA inhibitor FX11” value is reported as “greatly improved potency” and the “mode of LDHA inhibition” value is recorded as “uncompetitively inhibits LDHA”. Also, the “inhibition of dimeric LDHA” value with dimeric LDHA is given as “effectively inhibit dimeric”.
Regarding “FLCN-1: peptide derived from aa 220–230 of FLCN (QRMNTAFTPFL; also: rhodamine B label (position not given here))”, the “binding to LDHA (in words)” value with LDHA [1] is on record as “bound tightly to LDHA”. Besides, in the test on pTyr10-LDHA, the “LDHA activity in HEK293 cells” value is “effectively reduced LDHA activity”.
With folliculin [FLCN], in the test on ccRCC cells, the “apoptosis in ccRCC on overexpression” value was “induced apoptosis in ccRCC cells”. For the same compound, the “binding to LDHB (co-IP)” value in the test with LDHB is given as “no interaction with LDHB was detected”. Also, the “LDH activity after transfection of 2 μg” value in the test with LDH is ~ 77%. In the test on LDHA [2], the “potency as compared to LDHA inhibitor FX11” value is “greatly improved potency” and the “mode of LDHA inhibition” value is recorded as “uncompetitively inhibits LDHA; also recorded: uncompetitive inhibitor of LDHA”. In addition, in test [3] (NC chimeric construct), the “binding to LDHA with both domains (NC) replaced by LDHB” value is given as “completely abrogated FLCN interaction”. Moreover, the “binding to LDHA with LDHB N domain or C domain individually” value in test [3] (chimeric constructs (first 22 / last 38 amino acids swapped)) is on record as “preserved binding”. Also, in the test on UOK257 cells (UOK257, 2 μg transfection), the “ECAR, transfection of 2 μg plasmid” value was “little effect”. The “ECAR, transfection of 8 μg plasmid” value with UOK257 cells (UOK257, 8 μg transfection) is on record as “reduced ECAR to a similar level as the FLCN-replaced control cell line”. The “binding to LDHA (co-IP)” value in the test with LDHA [4] was “specifically bound to LDHA”. In addition, the “inhibition of dimeric LDHA” value with dimeric LDHA was “effectively inhibit dimeric”. Besides, in the test with LDHA [5], the “LDHA binding to Cib-agarose” value was “greatly diminished”. In addition, the “preference for LDHA oligomeric state” value in the test on LDHA [6] (dimer compared to tetramer) is recorded as “prefers binding to the less active LDHA dimer”. For the same compound, in the test with LDHA [6] (setting [7]), the “effect on large oligomeric complexes of LDHA” value is listed as “decrease in large oligomeric complexes of LDHA” and the “formation of dimeric LDHA species (70 kDa)” value is reported as “induces formation of a dimeric LDHA species”.

These data come from paper PMC9278990 (Nature structural & molecular biology, 2021).
